Converted amounts (≈) assume the structure as drawn. The source made the active and inactive calls. The calls are words filed in the database; no cut-off is given here.
Legend:
IPEC-J2 [1] = experiment: Induction of porcine IPEC-J2 cells monolayer development assessed as increase in transepithelial electrical resistance at 20 uM after 6 days by voltammetric method; assay type: functional, cell-based; settings: Sus scrofa domesticus, time 6.0 day
Procedure, shortened: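 IPEC-J2 cells were seeded at 5 × 10^5/insert (0.4 μm PET) and cultured until TEER exceeded 1 kΩ cm2 (day 7). Apical medium was then replaced with 20 μM compound or PBS and renewed at day 10, with basolateral medium changed in parallel. TEER was read with an EVOM2 chopstick electrode at days 10 and 13. Mann–Whitney test versus PBS.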

Escherichia coli [2] = experiment: Antibacterial activity against Escherichia coli by two-fold serial dilution method; assay type: functional
Escherichia coli [3] = experiment: Antibacterial activity against heat labile toxin gene positive Escherichia coli; assay type: functional
Escherichia coli [4] = experiment: Antibacterial activity against heat stable toxin gene positive Escherichia coli; assay type: functional
Escherichia coli [5] = experiment: Antibacterial activity against invasive E gene positive Escherichia coli; assay type: functional
Escherichia coli [6] = experiment: Antibacterial activity against Escherichia coli; assay type: functional
Procedure, shortened: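 Strains: enteropathogenic E. coli O147:K89:K88 (Abbotstown) and non-fimbriated DSM 2840. Both were subcultured in BHI with shaking at 37 °C for 2 days, then inoculated at 10^4 CFU/mL final in BHI microplates. Extract stock was in water and pure compounds in DMSO, tested at 20–2000 μg/mL (extract), with ciprofloxacin as positive control. Plates were sealed for anaerobic conditions at 37 °C, and OD690 was read every 5 min for 24 h. MIC-level wells were plated on BHI agar (48 h). Three independent experiments were run in triplicate.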

Escherichia coli [7] = experiment: Antibacterial activity against Shiga-like toxin positive Escherichia coli; assay type: functional
Escherichia coli [8] = experiment: Antibacterial activity against Escherichia coli ATCC 25922; assay type: functional
Escherichia coli [9] = experiment: Antibacterial activity against Escherichia coli IFO 3972; assay type: functional
Escherichia coli [10] = experiment: Growth inhibition of Escherichia coli 0147:K89:K88 infected in porcine IPEC-J2 cells assessed as inhibition of EPEC adhesion 100 uM preincubated for 24 hrs followed by compound wash subsequently infected with bacteria by CFDA-SE staining based flow cytometric analysis; assay type: functional; settings: 0147:K89:K88, IPEC-J2, in Sus scrofa
Procedure, shortened: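 IPEC-J2 cells were seeded at 10^5/well and grown 7 days. On day 8 they were treated 24 h, then washed twice with warm PBS and given antibiotic-free medium. Infection used CFDA-SE-labelled (1 mM, 120 min, 37 °C) O147:K89:K88 at MOI 100 for 45 min, followed by three PBS washes and trypsinization. Flow cytometry measured MFI over 10 000 events. Mean ± SD of three experiments in triplicate; Dunnett's test versus PBS.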

Escherichia coli [11] = experiment: Growth inhibition of Escherichia coli 0147:K89:K88 measured every 5 mins for 24 hrs by turbidometric analysis; assay type: functional; settings: time hrs <=24
Procedure, shortened: (§1)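 Strains were revived from cryostocks and passaged twice daily in BHI with shaking at 37 °C over 2 days. Double-strength BHI plus diluted test stock (compounds in DMSO, 0.22 μm filtered), inoculum at final 10^4 CFU/mL, film-sealed for anaerobic conditions, 37 °C in plate reader. OD690 was read every 5 min for 24 h; lag time came from the lag-exponential method. Three independent experiments were run, each in triplicate.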

Escherichia coli [12] = experiment: Growth inhibition of Escherichia coli DSM 2840 assessed as lag time at 500 uM measured every 5 mins for 24 hrs by turbidometric analysis (reference value: 312 min); assay type: functional; settings: time hrs <=24; procedure, shortened: as §1
Escherichia coli [13] = experiment: Growth inhibition of Escherichia coli DSM 2840 assessed as lag time at 200 uM measured every 5 mins for 24 hrs by turbidometric analysis (reference value: 312 min); assay type: functional; settings: time hrs <=24; procedure, shortened: as §1
Escherichia coli [14] = experiment: Growth inhibition of Escherichia coli DSM 2840 assessed as lag time at 100 uM measured every 5 mins for 24 hrs by turbidometric analysis (reference value: 312 min); assay type: functional; settings: time hrs <=24; procedure, shortened: as §1
Escherichia coli [15] = experiment: Growth inhibition of Escherichia coli DSM 2840 assessed as lag time at 50 uM measured every 5 mins for 24 hrs by turbidometric analysis (reference value: 312 min); assay type: functional; settings: time hrs <=24; procedure, shortened: as §1
Escherichia coli [16] = experiment: Growth inhibition of Escherichia coli DSM 2840 assessed as lag time at 10 uM measured every 5 mins for 24 hrs by turbidometric analysis (reference value: 312 min); assay type: functional; settings: time hrs <=24; procedure, shortened: as §1
Escherichia coli [17] = experiment: Growth inhibition of Escherichia coli DSM 2840 assessed as lag time at 20 uM measured every 5 mins for 24 hrs by turbidometric analysis (reference value: 312 min); assay type: functional; settings: time hrs <=24; procedure, shortened: as §1
Escherichia coli [18] = experiment: Growth inhibition of Escherichia coli DSM 2840 assessed as lag time at 5 uM measured every 5 mins for 24 hrs by turbidometric analysis (reference value: 312 min); assay type: functional; settings: time hrs <=24; procedure, shortened: as §1
Escherichia coli [19] = experiment: Growth inhibition of Escherichia coli 0147:K89:K88 assessed as lag time at 500 uM measured every 5 mins for 24 hrs by turbidometric analysis (reference value: 300 min); assay type: functional; settings: time hrs <=24; procedure, shortened: as §1
Escherichia coli [20] = experiment: Growth inhibition of Escherichia coli 0147:K89:K88 assessed as lag time at 200 uM measured every 5 mins for 24 hrs by turbidometric analysis (reference value: 300 min); assay type: functional; settings: time hrs <=24; procedure, shortened: as §1
Escherichia coli [21] = experiment: Growth inhibition of Escherichia coli 0147:K89:K88 assessed as lag time at 100 uM measured every 5 mins for 24 hrs by turbidometric analysis (reference value: 300 min); assay type: functional; settings: time hrs <=24; procedure, shortened: as §1
Escherichia coli [22] = experiment: Growth inhibition of Escherichia coli 0147:K89:K88 assessed as lag time at 50 uM measured every 5 mins for 24 hrs by turbidometric analysis (reference value: 300 min); assay type: functional; settings: time hrs <=24; procedure, shortened: as §1
Escherichia coli [23] = experiment: Growth inhibition of Escherichia coli 0147:K89:K88 assessed as lag time at 20 uM measured every 5 mins for 24 hrs by turbidometric analysis (reference value: 300 min); assay type: functional; settings: time hrs <=24; procedure, shortened: as §1
Escherichia coli [24] = experiment: Growth inhibition of Escherichia coli 0147:K89:K88 assessed as lag time at 10 uM measured every 5 mins for 24 hrs by turbidometric analysis (reference value: 300 min); assay type: functional; settings: time hrs <=24; procedure, shortened: as §1
Escherichia coli [25] = experiment: Growth inhibition of Escherichia coli 0147:K89:K88 assessed as lag time at 5 uM measured every 5 mins for 24 hrs by turbidometric analysis (reference value: 300 min); assay type: functional; settings: time hrs <=24; procedure, shortened: as §1
Escherichia coli [26] = experiment: Growth inhibition of Escherichia coli DSM 2840 assessed as doubling time at 500 uM measured every 5 mins for 24 hrs by turbidometric analysis (reference value: 31.6 +/- 0.8 min); assay type: functional; settings: time hrs <=24; procedure, shortened: as §1
Escherichia coli [27] = experiment: Growth inhibition of Escherichia coli DSM 2840 assessed as doubling time at 200 uM measured every 5 mins for 24 hrs by turbidometric analysis (reference value: 31.6 +/- 0.8 min); assay type: functional; settings: time hrs <=24; procedure, shortened: as §1
Escherichia coli [28] = experiment: Growth inhibition of Escherichia coli DSM 2840 assessed as doubling time at 100 uM measured every 5 mins for 24 hrs by turbidometric analysis (reference value: 31.6 +/- 0.8 min); assay type: functional; settings: time hrs <=24; procedure, shortened: as §1
Escherichia coli [29] = experiment: Growth inhibition of Escherichia coli DSM 2840 assessed as doubling time at 50 uM measured every 5 mins for 24 hrs by turbidometric analysis (reference value: 31.6 +/- 0.8 min); assay type: functional; settings: time hrs <=24; procedure, shortened: as §1
Escherichia coli [30] = experiment: Growth inhibition of Escherichia coli DSM 2840 assessed as doubling time at 20 uM measured every 5 mins for 24 hrs by turbidometric analysis (reference value: 31.6 +/- 0.8 min); assay type: functional; settings: time hrs <=24; procedure, shortened: as §1
Escherichia coli [31] = experiment: Growth inhibition of Escherichia coli DSM 2840 assessed as doubling time at 10 uM measured every 5 mins for 24 hrs by turbidometric analysis (reference value: 31.6 +/- 0.8 min); assay type: functional; settings: time hrs <=24; procedure, shortened: as §1
Escherichia coli [32] = experiment: Growth inhibition of Escherichia coli DSM 2840 assessed as doubling time at 5 uM measured every 5 mins for <=24 hrs by turbidometric analysis (reference value: 31.6 +/- 0.8 min); assay type: functional; settings: time hrs <=24; procedure, shortened: as §1
Escherichia coli [33] = experiment: Growth inhibition of Escherichia coli 0147:K89:K88 assessed as doubling time at 500 uM measured every 5 mins for 24 hrs by turbidometric analysis (reference value: 34.1 +/- 0.5 min); assay type: functional; settings: time hrs <=24; procedure, shortened: as §1
Escherichia coli [34] = experiment: Growth inhibition of Escherichia coli 0147:K89:K88 assessed as doubling time at 200 uM measured every 5 mins for 24 hrs by turbidometric analysis (reference value: 34.1 +/- 0.5 min); assay type: functional; settings: time hrs <=24; procedure, shortened: as §1
Escherichia coli [35] = experiment: Growth inhibition of Escherichia coli 0147:K89:K88 assessed as doubling time at 100 uM measured every 5 mins for 24 hrs by turbidometric analysis (reference value: 34.1 +/- 0.5 min); assay type: functional; settings: time hrs <=24; procedure, shortened: as §1
Escherichia coli [36] = experiment: Growth inhibition of Escherichia coli 0147:K89:K88 assessed as doubling time at 50 uM measured every 5 mins for 24 hrs by turbidometric analysis (reference value: 34.1 +/- 0.5 min); assay type: functional; settings: time hrs <=24; procedure, shortened: as §1
Escherichia coli [37] = experiment: Growth inhibition of Escherichia coli 0147:K89:K88 assessed as doubling time at 20 uM measured every 5 mins for 24 hrs by turbidometric analysis (reference value: 34.1 +/- 0.5 min); assay type: functional; settings: time hrs <=24; procedure, shortened: as §1
Escherichia coli [38] = experiment: Growth inhibition of Escherichia coli 0147:K89:K88 assessed as doubling time at 10 uM measured every 5 mins for 24 hrs by turbidometric analysis (reference value: 34.1 +/- 0.5 min); assay type: functional; settings: time hrs <=24; procedure, shortened: as §1
Escherichia coli [39] = experiment: Growth inhibition of Escherichia coli 0147:K89:K88 assessed as doubling time at 5 uM measured every 5 mins for 24 hrs by turbidometric analysis (reference value: 34.1 +/- 0.5 min); assay type: functional; settings: time hrs <=24; procedure, shortened: as §1
IPEC-J2 [40] = experiment: Induction of claudin-4 protein expression in porcine IPEC-J2 cells at 20 uM after 6 days by Western blot analysis; assay type: functional, cell-based; settings: Sus scrofa domesticus, time 6.0 day
Procedure, shortened: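 Inserts were treated apically with 20 μM from day 7, with medium renewed at day 10. At day 13 cells were lysed and protein equalized by BCA, then run on SDS–PAGE and transferred to nitrocellulose. Blots were probed with mouse anti-claudin 4 and an HRP secondary and detected by ECL. Band intensity was normalized to β-actin and expressed as fold over PBS control.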

O=C1OC[C@H]2OC(=O)c3cc(O)c(O)c(O)c3-c3c(O)c(O)c(O)c4c3C(=O)O[C@H]([C@H]3OC(=O)c5c-4c(O)c(O)c(O)c5[C@@H]3O)[C@@H]2OC(=O)c2cc(O)c(O)c(O)c2-c2c1cc(O)c(O)c2O
Activity (IPEC-J2 [1]): Active

O=C1OC[C@H]2OC(=O)c3cc(O)c(O)c(O)c3-c3c(O)c(O)c(O)c4c3C(=O)O[C@H]([C@H]3OC(=O)c5c-4c(O)c(O)c(O)c5[C@H]3O)[C@@H]2OC(=O)c2cc(O)c(O)c(O)c2-c2c1cc(O)c(O)c2O [CASTALAGIN]
MIC (Escherichia coli [2]): 533 µM (≈ 498 µg/mL)
MIC (Escherichia coli [3]): 705 µM (≈ 659 µg/mL)
MIC (Escherichia coli [4]): 705 µM (≈ 659 µg/mL)
MIC (Escherichia coli [5]): 705 µM (≈ 659 µg/mL)
MIC (Escherichia coli [6]): 705 µM (≈ 659 µg/mL)
MIC (Escherichia coli [7]): 705 µM (≈ 659 µg/mL)
MIC (Escherichia coli [8]): 705 µM (≈ 659 µg/mL)
MIC (Escherichia coli [9]): 705 µM (≈ 659 µg/mL)
Activity (IPEC-J2 [1]): Active
inhibition at 100 µM (Escherichia coli [10]): 37.7%
MIC (Escherichia coli [11]): 500 µM (≈ 467 µg/mL)
Time (Escherichia coli [12]): >1440 min
Time (Escherichia coli [13]): 870 min
Time (Escherichia coli [14]): 515 min
Time (Escherichia coli [15]): 422 min
Time (Escherichia coli [16]): 320 min
Time (Escherichia coli [17]): 347 min
Time (Escherichia coli [18]): 322 min
Time (Escherichia coli [19]): >1440 min
Time (Escherichia coli [20]): 722 min
Time (Escherichia coli [21]): 647 min
Time (Escherichia coli [22]): 502 min
Time (Escherichia coli [23]): 380 min
Time (Escherichia coli [24]): 310 min
Time (Escherichia coli [25]): 317 min
Time (Escherichia coli [26]): >1440 min
Time (Escherichia coli [27]): 56.8 min
Time (Escherichia coli [28]): 42.9 min
Time (Escherichia coli [29]): 43 min
Time (Escherichia coli [30]): 38.1 min
Time (Escherichia coli [31]): 34.9 min
Time (Escherichia coli [32]): 33.4 min
Time (Escherichia coli [33]): >1440 min
Time (Escherichia coli [34]): 35.9 min
Time (Escherichia coli [35]): 36.6 min
Time (Escherichia coli [36]): 45.3 min
Time (Escherichia coli [37]): 45.6 min
Time (Escherichia coli [38]): 34.3 min
Time (Escherichia coli [39]): 36.8 min

O=C(O[C@@H]1COC(=O)c2cc(O)c(O)c(O)c2-c2c(cc(O)c(O)c2O)C(=O)O[C@H]1[C@@H]1OC(=O)c2cc(O)c(O)c(O)c2-c2c(O)c(O)c(O)c3c2C(=O)O[C@H]1[C@@H]3O)c1cc(O)c(O)c(O)c1Oc1cc2c(c(O)c1O)-c1c(cc(O)c(O)c1O)C(=O)OC[C@H]1OC(=O)c3cc(O)c(O)c(O)c3-c3c(O)c(O)c(O)c4c3C(=O)O[C@H]([C@H]3OC(=O)c5c-4c(O)c(O)c(O)c5[C@@H]3O)[C@@H]1OC2=O
Activity (IPEC-J2 [40]): Active
Activity (IPEC-J2 [1]): Active
